Laboratory results published in ChEMBL document CHEMBL3232963, “Discovery of a potent and selective α3β4 nicotinic acetylcholine receptor antagonist from an α-conotoxin synthetic combinatorial library” (J Med Chem, 2014).
Activity calls are given as the source filed them. The calls are words filed in the database; no cut-off is given here. Bridge positions count the residues as written; N and C are the ends. Peptide text beside a SMILES is read from it.

Tests used:
[1] = target: Neuronal acetylcholine receptor; alpha3/beta4 (Homo sapiens, UniProt P30926+P32297); assay: Antagonist activity at alpha3beta4 nAChR (unknown origin); type: protein-complex assay
Sequence of Neuronal acetylcholine receptor; alpha3/beta4 (Homo sapiens, UniProt P30926+P32297) (P30926 whole entry): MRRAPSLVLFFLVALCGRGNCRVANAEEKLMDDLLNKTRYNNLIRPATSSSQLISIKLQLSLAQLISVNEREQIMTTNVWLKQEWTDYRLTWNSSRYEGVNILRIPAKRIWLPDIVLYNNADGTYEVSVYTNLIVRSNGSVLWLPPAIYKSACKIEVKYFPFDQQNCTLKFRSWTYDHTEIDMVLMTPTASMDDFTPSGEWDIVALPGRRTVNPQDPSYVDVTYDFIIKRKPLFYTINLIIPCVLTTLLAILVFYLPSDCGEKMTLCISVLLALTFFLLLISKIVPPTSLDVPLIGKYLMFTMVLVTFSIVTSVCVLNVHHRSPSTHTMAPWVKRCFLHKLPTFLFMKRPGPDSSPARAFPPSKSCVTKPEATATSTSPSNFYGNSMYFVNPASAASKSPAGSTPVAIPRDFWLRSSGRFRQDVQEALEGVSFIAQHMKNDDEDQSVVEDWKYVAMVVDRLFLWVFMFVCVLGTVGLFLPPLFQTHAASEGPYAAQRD
Sequence of Neuronal acetylcholine receptor; alpha3/beta4 (Homo sapiens, UniProt P30926+P32297) (P32297 whole entry): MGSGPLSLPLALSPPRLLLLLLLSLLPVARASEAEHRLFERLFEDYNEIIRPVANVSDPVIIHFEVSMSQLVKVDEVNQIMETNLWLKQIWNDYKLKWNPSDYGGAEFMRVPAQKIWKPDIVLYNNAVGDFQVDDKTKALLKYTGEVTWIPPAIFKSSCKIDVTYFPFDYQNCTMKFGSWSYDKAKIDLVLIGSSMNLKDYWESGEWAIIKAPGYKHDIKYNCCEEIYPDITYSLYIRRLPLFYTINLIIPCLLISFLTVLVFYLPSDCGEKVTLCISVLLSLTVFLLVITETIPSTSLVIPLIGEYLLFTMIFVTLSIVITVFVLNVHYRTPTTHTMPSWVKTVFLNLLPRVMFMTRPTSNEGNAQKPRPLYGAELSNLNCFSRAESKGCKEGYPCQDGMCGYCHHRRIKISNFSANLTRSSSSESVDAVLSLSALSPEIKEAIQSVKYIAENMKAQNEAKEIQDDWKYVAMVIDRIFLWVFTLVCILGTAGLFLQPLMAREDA
Method in brief: (§1)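 Stably transfected HEK293 lines (KXα3β4R2, KXα3β2R2, KXα4β2R2; rat subunits) grown in DMEM/10% FBS with G-418, plated 24 h before assay. Cells washed with HBSS, peptide added, then membrane potential blue dye, 30 min at 37 °C. Fluorescence (ex 565/em 530 nm) read up to 60 s after epibatidine to 0.1 μM. IC50 from maximal responses across concentrations; n = 4.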

[2] = target: T1, Neuronal acetylcholine receptor; alpha3/beta4 (Rattus norvegicus, UniProt P04757+P12392); assay: Inhibition of rat alpha3beta4 nAChR expressed in Xenopus laevis oocytes by voltage clamp technique; type: cell-based
T1 sequence (P04757 whole entry, the tested form may be a part): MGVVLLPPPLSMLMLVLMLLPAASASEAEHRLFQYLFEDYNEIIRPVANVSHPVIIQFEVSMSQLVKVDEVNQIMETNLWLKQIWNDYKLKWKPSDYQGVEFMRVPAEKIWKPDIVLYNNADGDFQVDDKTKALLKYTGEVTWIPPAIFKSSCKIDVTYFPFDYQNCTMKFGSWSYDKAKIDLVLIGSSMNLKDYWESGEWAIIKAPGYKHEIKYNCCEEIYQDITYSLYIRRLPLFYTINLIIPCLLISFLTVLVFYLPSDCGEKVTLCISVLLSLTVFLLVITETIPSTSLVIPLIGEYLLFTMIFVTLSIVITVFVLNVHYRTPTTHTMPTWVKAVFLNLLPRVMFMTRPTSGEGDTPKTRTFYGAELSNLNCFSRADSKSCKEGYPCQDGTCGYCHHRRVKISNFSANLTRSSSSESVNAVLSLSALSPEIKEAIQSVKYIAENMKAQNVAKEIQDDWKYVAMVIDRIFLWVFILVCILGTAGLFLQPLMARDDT
T1 sequence (P12392 whole entry, the tested form may be a part): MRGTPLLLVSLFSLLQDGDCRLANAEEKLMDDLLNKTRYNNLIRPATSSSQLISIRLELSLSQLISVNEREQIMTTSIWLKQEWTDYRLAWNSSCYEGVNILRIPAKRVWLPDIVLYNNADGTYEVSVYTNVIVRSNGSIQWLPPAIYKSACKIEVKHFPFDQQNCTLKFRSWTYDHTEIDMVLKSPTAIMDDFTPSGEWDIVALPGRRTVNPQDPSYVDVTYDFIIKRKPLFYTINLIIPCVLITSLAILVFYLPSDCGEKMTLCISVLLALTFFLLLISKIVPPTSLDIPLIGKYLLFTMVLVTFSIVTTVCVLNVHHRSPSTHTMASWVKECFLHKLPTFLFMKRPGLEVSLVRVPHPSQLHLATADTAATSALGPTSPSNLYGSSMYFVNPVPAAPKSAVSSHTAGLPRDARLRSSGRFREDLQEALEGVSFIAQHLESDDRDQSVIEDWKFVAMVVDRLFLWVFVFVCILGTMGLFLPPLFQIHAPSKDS
Method in brief: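 Oocytes expressing α3 chimera/β4 nAChR, voltage-clamped at ~22 °C. Concentrations below 1 μM perfused, with 1 s ACh pulses every 1 min; 1 μM and above given as a 5 min static bath. Lowest concentration tested 10 nM. IC50 from a concentration–response curve with top and bottom fixed at 100 and 0; n = 3–5 oocytes per concentration.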

[3] = target: T1, Neuronal acetylcholine receptor; alpha3/beta4; assay: Displacement of [3H]epibatadine from rat alpha3beta4 nAChR expressed in HEK293 cells after 2 hrs by betaplate counting analysis; type: cell-based
Method in brief: (§2)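 Membranes from HEK293 cells stably expressing α3β4 or α4β2 nAChR, homogenised in 50 mM Tris pH 7.4 and washed by centrifugation. Incubated 2 h at room temperature with peptide and 0.31 nM [3H]epibatidine; filtered on PEI-soaked glass fibre, counted. Nonspecific binding with 0.1 μM unlabeled epibatidine. Ki by Cheng–Prusoff from IC50.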

HEK293 = assay: Selectivity ratio of IC50 for rat alpha3beta4 nAChR expressed in HEK293 cells to IC50 for rat alpha3beta2 nAChR expressed in HEK293 cells; type: cell-based
[4] = target: Neuronal acetylcholine receptor; alpha4/beta2 (Rattus norvegicus, UniProt P09483+P12390); assay: Antagonist activity at rat alpha4beta2 nAChR expressed in HEK293 cells assessed as inhibition of epibatadine-induced effect after 30 mins by fluorescent membrane potential assay; type: cell-based; method in brief: as §1
Sequence of Neuronal acetylcholine receptor; alpha4/beta2 (P09483 whole entry): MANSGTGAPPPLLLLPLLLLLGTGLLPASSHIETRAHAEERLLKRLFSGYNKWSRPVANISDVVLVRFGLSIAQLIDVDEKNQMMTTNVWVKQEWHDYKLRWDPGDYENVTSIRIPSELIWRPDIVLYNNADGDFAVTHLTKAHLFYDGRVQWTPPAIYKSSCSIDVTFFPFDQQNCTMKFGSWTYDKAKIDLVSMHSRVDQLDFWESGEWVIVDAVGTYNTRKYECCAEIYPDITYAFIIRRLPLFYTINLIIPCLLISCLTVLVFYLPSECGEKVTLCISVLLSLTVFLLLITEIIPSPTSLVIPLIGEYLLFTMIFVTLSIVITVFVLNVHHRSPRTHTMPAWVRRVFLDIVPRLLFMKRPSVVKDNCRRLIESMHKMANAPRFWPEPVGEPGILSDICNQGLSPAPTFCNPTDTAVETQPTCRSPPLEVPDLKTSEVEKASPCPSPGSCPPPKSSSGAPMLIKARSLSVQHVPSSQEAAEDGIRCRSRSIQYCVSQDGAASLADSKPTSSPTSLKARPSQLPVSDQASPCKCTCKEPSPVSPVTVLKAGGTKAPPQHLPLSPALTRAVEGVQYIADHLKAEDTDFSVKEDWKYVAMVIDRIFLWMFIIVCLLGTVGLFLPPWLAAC
Sequence of Neuronal acetylcholine receptor; alpha4/beta2 (P12390 whole entry): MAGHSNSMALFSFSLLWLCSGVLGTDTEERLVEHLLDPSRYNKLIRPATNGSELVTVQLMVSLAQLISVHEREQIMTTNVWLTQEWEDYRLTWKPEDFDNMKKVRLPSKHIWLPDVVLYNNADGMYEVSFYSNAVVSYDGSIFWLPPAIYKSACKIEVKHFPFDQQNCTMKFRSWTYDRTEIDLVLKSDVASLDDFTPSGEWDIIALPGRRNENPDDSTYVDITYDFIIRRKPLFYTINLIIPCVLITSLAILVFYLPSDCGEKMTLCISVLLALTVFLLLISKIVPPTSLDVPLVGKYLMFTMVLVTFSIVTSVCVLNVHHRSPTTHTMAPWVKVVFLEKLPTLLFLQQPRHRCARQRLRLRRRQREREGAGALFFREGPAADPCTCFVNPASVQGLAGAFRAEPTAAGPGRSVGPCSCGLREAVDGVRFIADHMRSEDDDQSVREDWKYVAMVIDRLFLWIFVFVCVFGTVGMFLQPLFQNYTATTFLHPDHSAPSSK

[5] = target: Neuronal acetylcholine receptor; alpha3/beta2 (Rattus norvegicus, UniProt P04757+P12390); assay: Antagonist activity at rat alpha3beta2 nAChR expressed in HEK293 cells assessed as inhibition of epibatadine-induced effect after 30 mins by fluorescent membrane potential assay; type: cell-based; method in brief: as §1
Sequence of Neuronal acetylcholine receptor; alpha3/beta2 (P04757 whole entry): as the sequence (P04757 whole entry, the tested form may be a part) above
Sequence of Neuronal acetylcholine receptor; alpha3/beta2 (P12390 whole entry): as the sequence (P12390 whole entry) above

[6] = target: T1, Neuronal acetylcholine receptor; alpha3/beta4; assay: Antagonist activity at rat alpha3beta4 nAChR expressed in HEK293 cells assessed as inhibition of epibatadine-induced effect after 30 mins by fluorescent membrane potential assay; type: cell-based; method in brief: as §1
[7] = target: Neuronal acetylcholine receptor; alpha4/beta2 (Rattus norvegicus) (UniProt P09483+P12390); assay: Displacement of [3H]epibatadine from rat alpha4beta2 nAChR expressed in HEK293 cells up to 10 uM after 2 hrs by betaplate counting analysis; type: cell-based; method in brief: as §2
[8] = target: Neuronal acetylcholine receptor; alpha3/beta4 (Rattus norvegicus) (UniProt P04757+P12392); assay: Antagonist activity at rat alpha3beta4 nAChR expressed in HEK293 cells assessed as inhibition of epibatadine-induced effect at 10 uM after 30 mins by fluorescent membrane potential assay relative to mecamylamine; type: cell-based
Method in brief: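 Rat α3β4 nAChR stably expressed in HEK293 cells; crude, SPE-desalted individual peptides tested at 10 μM in HBSS with membrane potential blue dye, 30 min at 37 °C. Fluorescence change read after epibatidine (0.1 μM). Percent inhibition set against 10 μM mecamylamine taken as 100%.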

For CC[C@H](C)[C@@H]1NC(=O)[C@H](Cc2cnc[nH]2)NC(=O)[C@@H]2CCCN2C(=O)[C@H](CC(N)=O)NC(=O)[C@H](CC(N)=O)NC(=O)[C@H](C(C)C)NC(=O)[C@H](CC(N)=O)NC(=O)[C@@H]2CSSC[C@H](NC(=O)CN)C(=O)N[C@@H](CSSC[C@@H](C(=O)O)NC1=O)C(=O)N[C@@H](CO)C(=O)N[C@@H](Cc1cnc[nH]1)C(=O)N1CCC[C@H]1C(=O)N[C@@H](C)C(=O)N2 (H-GCCSHPACNVNNPHIC-OH; disulfide 2-8, 3-16), which IC50 [1] is on record?
Its IC50 is 97 nM.

For CC(C)C[C@@H]1NC(=O)[C@H](C(C)C)NC(=O)[C@H](C)NC(=O)[C@@H]2CSSC[C@H](NC(=O)CN)C(=O)N[C@@H](CSSC[C@@H](C(=O)O)NC(=O)[C@H](Cc3ccc(O)cc3)NC1=O)C(=O)N[C@@H](CO)C(=O)N[C@@H]([C@H](C)O)C(=O)N1CCC[C@H]1C(=O)N1CCC[C@H]1C(=O)N2, which IC50 [2] is on record?
Its IC50 is 27.7 nM.

What about the Ki [3] of the same molecule?
The Ki was 851 nM.

What about the Ratio IC50 (HEK293) of the same molecule?
The Ratio IC50 was 10.

And the IC50 [4]?
The IC50 was > 10 µM.

And the IC50 [5]?
The IC50 was 26 nM.

And the IC50 [6]?
The IC50 was 265 nM.

And the Activity [7]?
Its Activity is “inactive”.

And the inhibition [8]?
The inhibition was 94.4%.

How did the IC50 [2] turn out when C[C@@H]1NC(=O)[C@H](Cc2ccccc2)NC(=O)[C@@H]2CSSC[C@H](NC(=O)CN)C(=O)N[C@@H](CSSC[C@@H](C(=O)O)NC(=O)[C@H](CC(=O)O)NC(=O)[C@@H]3CCCN3C(=O)[C@H](CC(N)=O)NC(=O)[C@H]([C@@H](C)O)NC1=O)C(=O)N[C@@H](CO)C(=O)N[C@@H](Cc1ccc(O)cc1)C(=O)N1CCC[C@H]1C(=O)N1CCC[C@H]1C(=O)N2 was run?
Its IC50 is 770 nM.

How did the IC50 [2] turn out when CC(C)C[C@@H]1NC(=O)[C@H](CCC(=O)O)NC(=O)[C@@H]2CCCN2C(=O)[C@H](Cc2cnc[nH]2)NC(=O)[C@H](CC(N)=O)NC(=O)[C@H](C(C)C)NC(=O)[C@H](CO)NC(=O)[C@@H]2CSSC[C@H](NC(=O)CN)C(=O)N[C@@H](CSSC[C@@H](C(=O)O)NC1=O)C(=O)N[C@@H](CO)C(=O)N[C@@H](Cc1cnc[nH]1)C(=O)N1CCC[C@H]1C(=O)N[C@@H](C)C(=O)N2 (H-GCCSHPACSVNHPELC-OH; disulfide 2-8, 3-16) was run?
Its IC50 is 480 nM.
